MrgX1 ag = activates human MrgX1 receptor signaling | 0.44% of 310,000 active | MrgX1-HEK293 cells, Fluo-4 calcium fluorescence, agonist mode; hits give high values | AID 588627 | Q96LB2 | B-score at 10 µM;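 active = calcium response B-score plate-corrected fluorescence ratio at least 3 library SD, with starting fluorescence B-score inside 5 SD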
Target sequence (Q96LB2 whole entry, looked up): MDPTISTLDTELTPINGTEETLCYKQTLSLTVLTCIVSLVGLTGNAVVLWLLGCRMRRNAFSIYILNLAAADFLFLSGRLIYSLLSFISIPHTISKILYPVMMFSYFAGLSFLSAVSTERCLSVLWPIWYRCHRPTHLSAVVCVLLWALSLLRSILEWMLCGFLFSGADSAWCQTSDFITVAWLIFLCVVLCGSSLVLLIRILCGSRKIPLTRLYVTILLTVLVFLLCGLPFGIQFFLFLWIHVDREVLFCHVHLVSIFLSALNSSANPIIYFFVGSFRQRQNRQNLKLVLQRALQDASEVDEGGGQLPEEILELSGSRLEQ
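Test system: HEK293 cells stably expressing human MrgX1 receptor; Input: fifteen thousand cells per well; Dosing: compound delivered in addition one of three; Schedule: overnight seeding, then 1 h dark dye loading; Technique: Fluo-4 NW calcium fluorescence; Measure: B-scored fluorescence response ratio; Controls: positive and negative controls per plate.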
RGS4 pot = potentiators or activators of RGS4; B-score at 10 µM; 0.92% of 310,000 active; HEK293 M3R/inducible RGS4, carbachol calcium flux Fluo4; hits give low values;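 active = B-score of the integrated calcium signal more than 4 SD below the library mean, with starting fluorescence not abnormally high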;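 also: negative B-score means reduced calcium response which marks RGS4 activation or potentiation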
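Material: Inducible-RGS4 HEK293 cells carrying M3 receptor; also added: carbachol at ECmax as muscarinic agonist stimulus; incubation: compound preincubation 20 min at room temperature before agonist; signal: Fluo4-AM (2 µM) calcium-flux fluorescence, kinetic read; measure: integrated calcium ratio converted to B score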
RGS4 block = human RGS4 inhibition. P49798. HEK293 M3R/RGS4 inducible, Fluo-4 calcium flux; hits give high values; triggered by carbachol at its EC20. B-score at 10 µM. 0.45% of 310,000 active;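 active = B-score, a plate-corrected calcium signal, over three deviations above library mean, with baseline fluorescence within five deviations of library mean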;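 also: RGS4 expression induced by doxycycline in cells with stable M3 receptor; B-score is computed from the integrated fluorescence ratio over baseline after carbachol; higher B-score means a larger calcium signal and so more RGS4 inhibition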
Target sequence (P49798 whole entry, looked up): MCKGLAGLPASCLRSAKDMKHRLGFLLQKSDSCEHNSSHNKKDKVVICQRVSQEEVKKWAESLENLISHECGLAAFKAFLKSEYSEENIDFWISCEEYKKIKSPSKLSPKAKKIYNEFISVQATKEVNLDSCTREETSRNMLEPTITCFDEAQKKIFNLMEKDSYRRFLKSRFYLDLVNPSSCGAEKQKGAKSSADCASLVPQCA
MrgX1 allo act = human MrgX1 positive allosteric modulation, primary screen | Q96LB2 | MrgX1-HEK293, Fluo-4 calcium flux, FDSS; hits give high values | AID 588675 | 0.63% of 310,000 active | B-score at 10 µM;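 active = plate-corrected calcium response at least 3 library SD above typical, normal starting fluorescence, not activating the receptor alone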;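 also: compound read alongside a low EC10 to EC30 dose of BAM8-22 agonist; peak minus trough fluorescence over baseline measured at the second addition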
MrgX1 antagonist = antagonists of human MrgX1 receptor. B-score at 10 µM. Q96LB2. MRGX1-HEK293 calcium flux, Fluo-4, BAM8-22 antagonism; hits give low values. 1.3% of 310,000 active;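 active = calcium-response B-score plate-corrected more than 3 library SD below zero, starting fluorescence within 5 deviations, no agonist response on first addition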;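 also: peak minus trough fluorescence over baseline after final BAM8-22 challenge near maximal dose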
An asterisk follows results filed as active; i = inactive; . = not tested or not shown. In the library only some 3.5% were active in any assay of this set; here they are far more common.

SMILES | MrgX1 ag | RGS4 pot | RGS4 block | MrgX1 allo act | MrgX1 antagonist
CCCCn1c(N)c(N(CC(C)C)C(=O)c2ccc(OCC3CCCO3)cc2)c(=O)[nH]c1=O (stereo not given) | i | i | i | i | -6.2*
COc1cc(OC)cc(N(C(=O)CNC(=O)c2cccs2)C(C(=O)NCC2CCCO2)c2ccccc2)c1 (stereo not given) | i | i | i | i | i
COC(=O)c1sccc1NC(=O)c1ccc(C(C)C)cc1 | i | i | i | i | i
CCOc1ccccc1NCc1nnc(-c2ccccc2)o1 | i | -7.5* | i | i | i
O=C(Nc1ccncc1)c1ccc(Cl)c(S(=O)(=O)N2CCCCC2)c1 | i | i | i | i | i
CC(C)(C)c1ccc(CN2N=Nc3ccccc3S2(=O)=O)cc1 | i | i | i | i | i
O=C1Nc2ccccc2/C1=C/c1cccnc1 | i | i | i | i | i
CCO[C@H]1OC(C(=O)O)=C[C@@H](c2coc3ccccc3c2=O)[C@@H]1CCCO | i | i | i | i | i
COc1cc(/C=C(\C#N)c2ccccn2)ccc1OCc1ccccc1Cl | i | . | . | i | i
CCN1CCN(c2c(Cl)cccc2NC(=O)c2ccc([N+](=O)[O-])o2)CC1 | i | -7.5* | i | i | i
NC(=O)COC(=O)c1ccccc1Oc1ccccc1 | i | i | i | i | i
COc1cc(/C=C2/C(=O)ON=C2C)cc(Cl)c1O | 40* | i | i | i | i
CCCN(CC(=O)Nc1ccccc1C)C(=O)c1ccc(N2CCCCC2)c([N+](=O)[O-])c1 | i | i | i | i | i
COc1ccc(S(=O)(=O)n2[nH]c(=O)c(CCO)c2C)c([N+](=O)[O-])c1 | i | i | i | 7.9* | i
CS(=O)(=O)N(Cc1ccco1)CC(O)Cn1cc(C=O)c2ccccc21 (stereo not given) | i | i | i | i | -5.7*
Nc1c(-c2cccc(Cl)c2)cnn1-c1cccc(C(F)(F)F)c1 | i | i | i | i | i
COc1ccc(/C=C/C(=O)NC(=S)Nc2ccccn2)cc1 | i | i | i | 7.1* | i
CCCCc1ccc(C2C(C#N)=C(N)SC(N)=C2C#N)s1 | i | . | . | i | -9.6*
CN(C)c1ccc2nc3c(=O)[nH]c(=O)nc-3n(CC(O)C(O)C(O)CO)c2c1 (stereo not given) | i | -7.9* | i | i | i
CC/C(=C\c1oc2cc3ccccc3cc2[n+]1CC)Nc1ccccc1 | 27* | i | i | i | i
CC(C)CC(NC(=O)c1ccccc1)C(=O)N/N=C/c1ccco1 (stereo not given) | 30* | i | i | i | i
Cc1ccc(NC(=O)NCC2CCN(Cc3cccc(Cl)c3)CC2)c(Cl)c1 | i | i | i | i | i
COc1cccc(C(=O)Nc2nnc(-c3ccc(F)cc3)o2)c1 | i | i | i | i | i
Cc1ccc(S(=O)(=O)N2CCC(=O)N(C(COCc3ccc(Cl)c(Cl)c3)Cc3ccccc3)CC2)cc1 (stereo not given) | i | i | i | i | -6.1*
N#C/C(=C/c1ccc(N2CCCCCC2)o1)c1ccc(F)cc1 | i | i | i | 18* | i
SMILES | MrgX1 ag | RGS4 pot | RGS4 block | MrgX1 allo act | MrgX1 antagonist
CC1(C)Oc2ccc(C(=O)NC3CCCCC3)cc2N(CC#N)C1=O | i | i | i | i | i
O=[N+]([O-])c1ccc(S(=O)(=O)N2CCN(C3CCN(Cc4ccccc4)CC3)CC2)cc1 | i | -7.5* | i | i | i
CSc1ccccc1OCc1cc(C(=O)NC2CCc3ccccc32)no1 (stereo not given) | i | i | i | i | i
OCCN(CC#CC(O)(c1ccccc1)C1CCCCC1)CCO (stereo not given) | i | i | i | i | i
CC(CCN1CCN=C1Nc1ccccc1)c1ccccc1 (stereo not given) | i | i | i | i | i
CCN(CC)C(=O)COC(=O)C1=NN(c2cc(C)ccc2C)C(=O)CC1 | i | i | i | i | -5.5*
CCOC(=O)C1=C(CC)Nc2ccccc2N=C1NC(=O)c1ccc(S(=O)(=O)N2CCCC2)cc1 | i | i | i | i | i
CCN1/C(=C/C(C)=C/c2sc3ccccc3[n+]2CC)Sc2ccccc21 | i | i | i | i | -6.4*
CCOC(=O)CCNC(=O)N1CCCC(C(=O)c2cc(C)c(OC)c(C)c2)C1 (stereo not given) | i | i | i | i | i
Cc1nccn1CCCNCc1c(C(=O)N2CCCCCCC2)nc2ccc(Cl)cn12 | i | i | i | i | i
CCOc1cc(C#N)ccc1OCC(=O)N1CCc2ccccc2C1 | i | i | i | i | i
N#C/C(=C\c1ccccc1O)C(=O)Nc1ccccn1 | i | i | i | i | i
COCCCN1CCN(C2Cc3ccccc3Sc3ccc(Cl)cc32)CC1 (stereo not given) | i | i | i | i | i
CC1(C)CNC(=O)c2sc(NC(=O)c3ccccc3Cl)nc2C1 | i | i | i | i | i
Cc1c(N=Cc2c(O)n(C)c(=O)c3ccccc23)c(=O)n(-c2ccccc2)n1C | i | -7.2* | i | i | i
Cc1cc(C)nc(/N=C(\N)Nc2cccc([N+](=O)[O-])c2)n1 | 41* | i | i | i | i
CCOCCCN(C(=O)CNC(=O)c1ccco1)C(C(=O)NC1CCCC1)c1cccc(OC)c1 (stereo not given) | i | i | i | i | i
Clc1cccc(Cl)c1/C=C/c1nc2ccccc2[nH]1 | i | i | i | 7.7* | i
CC(C(=O)NCC1CCCCC1)N1CCN(S(=O)(=O)c2ccccc2F)CC1 (stereo not given) | i | i | i | i | i
N#Cc1nc(-c2cccs2)oc1NCc1ccccc1 | i | i | i | i | i
Cc1ccc(-c2csc(Cc3nc(-c4cc5ccccc5oc4=O)cs3)n2)cc1 | i | -7* | i | i | i
N#CCCN(Cc1cccnc1)S(=O)(=O)c1ccc(S(=O)(=O)NC2CCCCC2)cc1 | i | i | i | i | -5.6*
O=[N+]([O-])c1cccc(/C=N/Nc2nc(NCc3ccccc3)nc(N3CCOCC3)n2)c1O | 34* | i | i | i | i

Assay outcomes deposited in PubChem BioAssay by Johns Hopkins Ion Channel Center.
